{"source": "ChEMBL document CHEMBL1782042", "about": "“Efficient microwave-assisted synthesis and antitumor activity of novel 4,4'-methylenebis[2-(3-aryl-4,5-dihydro-1H-pyrazol-5-yl)phenols]” (Eur J Med Chem, 2011)", "key": {"UO-31": {"system": "UO-31", "test": "Cytotoxicity against human UO31 cells", "type": "cell-based", "outline": "(§1)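 NCI 60 human tumour cell line screen; five concentration levels (100, 10, 1.0, 0.1 and 0.01 μM), 48 h continuous drug exposure. Cell growth estimated by sulforhodamine B (SRB) protein staining. GI50 taken as the drug concentration giving a 50% reduction in net protein increase relative to control cells over the incubation.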"}, "NCI-H226": {"system": "NCI-H226", "test": "Cytotoxicity against human NCI-H226 cells", "type": "cell-based", "outline": "(§2)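 NCI 60 human tumour cell line screen, second stage at five concentrations (100, 10, 1.0, 0.1 and 0.01 μM). Continuous drug exposure for 48 h, with cell growth estimated by sulforhodamine B protein staining. GI50 is the drug concentration giving a 50% reduction in net protein increase relative to control cells over the incubation.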"}, "SW-620 [1]": {"system": "SW-620", "test": "Cytotoxicity against human SW620 cells", "type": "cell-based", "outline": "as §1"}, "MCF7": {"system": "MCF7", "test": "Cytotoxicity against human MCF7 cells", "type": "cell-based", "outline": "as §2"}, "MDA-MB-435 [2]": {"system": "MDA-MB-435", "test": "Cytotoxicity against human MDA-MB-435 cells", "type": "cell-based", "outline": "as §2"}, "CCRF-CEM [3]": {"system": "CCRF-CEM", "test": "Anticancer activity against human CCRF-CEM cells after 48 hrs by sulforhodamine B assay", "type": "functional", "outline": "(§3)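 NCI 60-cell-line in vitro screen, second stage: five concentration levels (100, 10, 1.0, 0.1 and 0.01 μM) with 48 h continuous drug exposure. Cell growth was estimated by sulforhodamine B protein staining. GI50 is the drug concentration that gives a 50% reduction in net protein increase relative to control cells over the incubation.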"}, "786-0 [4]": {"system": "786-0", "test": "Cytotoxicity against human 786-0 cells", "type": "cell-based", "outline": "as §2"}, "SW-620 [5]": {"system": "SW-620", "test": "Anticancer activity against human SW620 cells after 48 hrs by sulforhodamine B assay", "type": "functional", "conditions": "SW-620, 48 h", "outline": "(§4)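 NCI 60-cell-line screen, second stage. Five concentration levels (100, 10, 1.0, 0.1 and 0.01 μM), 48 h continuous drug exposure. Cell growth was estimated by sulforhodamine B protein staining. GI50 is the concentration giving a 50% reduction in net protein increase relative to control cells over the drug incubation. Compounds entered this stage after an earlier single-dose screen.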"}, "LOX IMVI": {"system": "LOX IMVI", "test": "Cytotoxicity against human LOXIMVI cells", "type": "cell-based", "outline": "as §2"}, "U-251 [6]": {"system": "U-251", "test": "Cytotoxicity against human U251 cells", "type": "cell-based", "outline": "as §1"}, "MDA-MB-468": {"system": "MDA-MB-468", "test": "Cytotoxicity against human MDA-MB-468 cells", "type": "cell-based", "outline": "as §2"}, "SNB-75": {"system": "SNB-75", "test": "Anticancer activity against human SNB75 cells after 48 hrs by sulforhodamine B assay", "type": "functional", "conditions": "SNB-75, 48 h", "outline": "as §4"}, "OVCAR-8": {"system": "OVCAR-8", "test": "Cytotoxicity against human OVCAR8 cells", "type": "cell-based", "outline": "as §2"}, "A549": {"system": "A549", "test": "Cytotoxicity against human A549 cells", "type": "cell-based", "outline": "as §2"}, "T47D": {"system": "T47D", "test": "Cytotoxicity against human T47D cells", "type": "cell-based", "outline": "as §1"}, "NCI/ADR-RES [7]": {"system": "NCI/ADR-RES", "test": "Anticancer activity against human NCI/ADR-RES cells after 48 hrs by sulforhodamine B assay", "type": "functional", "outline": "as §3"}, "HCT-15": {"system": "HCT-15", "test": "Anticancer activity against human HCT15 cells after 48 hrs by sulforhodamine B assay", "type": "functional", "conditions": "HCT-15, 48 h", "outline": "as §3"}, "U-251 [8]": {"system": "U-251", "test": "Anticancer activity against human U251 cells after 48 hrs by sulforhodamine B assay", "type": "functional", "conditions": "U-251, 48 h", "outline": "as §4"}, "MDA-MB-435 [9]": {"system": "MDA-MB-435", "test": "Anticancer activity against human MDA-MB-435 cells after 48 hrs by sulforhodamine B assay", "type": "functional", "conditions": "MDA-MB-435, 48 h", "outline": "as §3"}, "OVCAR-4 [10]": {"system": "OVCAR-4", "test": "Anticancer activity against human OVCAR4 cells after 48 hrs by sulforhodamine B assay", "type": "functional", "conditions": "OVCAR-4, 48 h", "outline": "as §3"}, "SK-MEL-5": {"system": "SK-MEL-5", "test": "Cytotoxicity against human SK-MEL-5 cells", "type": "cell-based", "outline": "as §2"}, "SNB-19": {"system": "SNB-19", "test": "Anticancer activity against human SNB19 cells after 48 hrs by sulforhodamine B assay", "type": "functional", "conditions": "SNB-19, 48 h", "outline": "as §3"}, "HCT-116": {"system": "HCT-116", "test": "Cytotoxicity against human HCT116 cells", "type": "cell-based", "outline": "as §2"}, "OVCAR-4 [11]": {"system": "OVCAR-4", "test": "Cytotoxicity against human OVCAR4 cells", "type": "cell-based", "outline": "as §2"}, "NCI/ADR-RES [12]": {"system": "NCI/ADR-RES", "test": "Cytotoxicity against human NCI/ADR-RES cells", "type": "cell-based", "outline": "as §2"}, "HOP-92": {"system": "HOP-92", "test": "Anticancer activity against human HOP92 cells after 48 hrs by sulforhodamine B assay", "type": "functional", "conditions": "HOP-92, 48 h", "outline": "as §3"}, "786-0 [13]": {"system": "786-0", "test": "Anticancer activity against human 786-0 cells after 48 hrs by sulforhodamine B assay", "type": "functional", "conditions": "786-0, 48 h", "outline": "as §3"}, "NCI-H460": {"system": "NCI-H460", "test": "Cytotoxicity against human NCI-H460 cells", "type": "cell-based", "outline": "as §2"}, "NCI-H23": {"system": "NCI-H23", "test": "Anticancer activity against human NCI-H23 cells after 48 hrs by sulforhodamine B assay", "type": "functional", "conditions": "NCI-H23, 48 h", "outline": "as §3"}, "SK-MEL-2": {"system": "SK-MEL-2", "test": "Anticancer activity against human SK-MEL-2 cells after 48 hrs by sulforhodamine B assay", "type": "functional", "conditions": "SK-MEL-2, 48 h", "outline": "as §3"}, "BT-549": {"system": "BT-549", "test": "Anticancer activity against human BT549 cells after 48 hrs by sulforhodamine B assay", "type": "functional", "conditions": "BT-549, 48 h", "outline": "as §3"}, "Hs-578T": {"system": "Hs-578T", "test": "Anticancer activity against human Hs578T cells after 48 hrs by sulforhodamine B assay", "type": "functional", "outline": "as §3"}, "CCRF-CEM [14]": {"system": "CCRF-CEM", "test": "Cytotoxicity against human CCRF-CEM cells", "type": "cell-based", "outline": "as §2"}}}
{"smiles": "Cc1ccc(C2=NNC(c3cc(Cc4ccc(O)c(C5CC(c6ccc(C)cc6)=NN5)c4)ccc3O)C2)cc1", "note": "(stereo not drawn)", "values": [{"measurement": "LC50", "setting": "UO-31", "value": "> 100", "unit": "µM"}, {"measurement": "LC50", "setting": "NCI-H226", "value": "> 100", "unit": "µM"}, {"measurement": "LC50", "setting": "SW-620 [1]", "value": "> 100", "unit": "µM"}, {"measurement": "LC50", "setting": "MCF7", "value": 71.8, "unit": "µM"}, {"measurement": "LC50", "setting": "MDA-MB-435 [2]", "value": "> 100", "unit": "µM"}, {"measurement": "GI50", "setting": "CCRF-CEM [3]", "value": 3.85, "unit": "µM"}, {"measurement": "LC50", "setting": "786-0 [4]", "value": "> 100", "unit": "µM"}, {"measurement": "GI50", "setting": "SW-620 [5]", "value": 7.96, "unit": "µM"}, {"measurement": "LC50", "setting": "LOX IMVI", "value": "> 100", "unit": "µM"}, {"measurement": "LC50", "setting": "U-251 [6]", "value": "> 100", "unit": "µM"}, {"measurement": "LC50", "setting": "MDA-MB-468", "value": "> 100", "unit": "µM"}, {"measurement": "GI50", "setting": "SNB-75", "value": 4.98, "unit": "µM"}, {"measurement": "LC50", "setting": "OVCAR-8", "value": "> 100", "unit": "µM"}, {"measurement": "LC50", "setting": "A549", "value": "> 100", "unit": "µM"}, {"measurement": "LC50", "setting": "T47D", "value": "> 100", "unit": "µM"}, {"measurement": "GI50", "setting": "NCI/ADR-RES [7]", "value": 7.39, "unit": "µM"}, {"measurement": "GI50", "setting": "HCT-15", "value": 3.64, "unit": "µM"}, {"measurement": "GI50", "setting": "U-251 [8]", "value": 5.84, "unit": "µM"}, {"measurement": "GI50", "setting": "MDA-MB-435 [9]", "value": 8.52, "unit": "µM"}, {"measurement": "GI50", "setting": "OVCAR-4 [10]", "value": 5.36, "unit": "µM"}, {"measurement": "LC50", "setting": "SK-MEL-5", "value": 31.7, "unit": "µM"}, {"measurement": "GI50", "setting": "SNB-19", "value": 6.89, "unit": "µM"}, {"measurement": "LC50", "setting": "HCT-116", "value": 55.2, "unit": "µM"}, {"measurement": "LC50", "setting": "OVCAR-4 [11]", "value": "> 100", "unit": "µM"}, {"measurement": "LC50", "setting": "NCI/ADR-RES [12]", "value": "> 100", "unit": "µM"}, {"measurement": "GI50", "setting": "HOP-92", "value": 8.28, "unit": "µM"}, {"measurement": "GI50", "setting": "786-0 [13]", "value": 8.39, "unit": "µM"}, {"measurement": "LC50", "setting": "NCI-H460", "value": "> 100", "unit": "µM"}, {"measurement": "GI50", "setting": "NCI-H23", "value": 5.3, "unit": "µM"}, {"measurement": "GI50", "setting": "SK-MEL-2", "value": 5.9, "unit": "µM"}, {"measurement": "GI50", "setting": "BT-549", "value": 4.66, "unit": "µM"}, {"measurement": "GI50", "setting": "Hs-578T", "value": 5.58, "unit": "µM"}, {"measurement": "LC50", "setting": "CCRF-CEM [14]", "value": "> 100", "unit": "µM"}]}
